Experimental data published in article PMC6716794 (Biochemistry, 2019).
“Also recorded” adds a separate entry of the source.

Key:
thrombin ABE I = conditions: ligand bound to ABE II; cited from earlier work
[1] = molecular target: T1, ProT (prothrombin), pro-ABE I (Homo sapiens, UniProt P00734); experiment: 1D proton line broadening with ProT; format: binding; conditions: NMR buffer pH 6.5, 25 °C
Outline: (§1)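 Human plasma proteins: prothrombin, and thrombin blocked with PPACK (4:1 PPACK:thrombin, 37 °C, 30 min). Both were exchanged by ultrafiltration into NMR buffer (25 mM H3PO4, 150 mM NaCl, 0.2 mM EDTA, pH 6.5), and concentrations were set by E1%280 (13.8 prothrombin, 18.3 thrombin). Peptide at about 10-fold excess. Peptide 1H spectra were compared with and without enzyme.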

[2] = molecular target: T1, ProT (prothrombin), pro-ABE I; experiment: 1D and 2D 1H,15N-HSQC NMR titration with ProT; format: binding; conditions: [15N]-labeled at F55, K51, E53, D58 and E60; pH 6.5, 25 °C
Outline: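 Human plasma prothrombin buffer-exchanged into NMR buffer (25 mM H3PO4, 150 mM NaCl, 0.2 mM EDTA, pH 6.5). 15N-labeled PAR1 peptide held constant at 50 μM while protein was serially diluted from 115 or 150 μM. 1D/2D 1H,15N-HSQC shifts were fitted to a quadratic binding equation for KD, with Monte-Carlo errors assuming 10% dilution error. Titrations were run at least in duplicate.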

PPACK-thrombin, ABE I = experiment: 1D proton line broadening with PPACK-thrombin; format: binding, human; conditions: NMR buffer pH 6.5, 25 °C
Outline: as §1

GpIbα: platelet receptor glycoprotein GpIbα, binds thrombin ABE II
Effect on affinity of thrombomodulin TM456 for thrombin ABE I (thrombin ABE I): the affinity of thrombomodulin TM456 for ABE I decreases

PAR1G (49–62, P54G): weak binding PAR1 variant, residues 49–62 with P54G (NDKYEGFWEDEEKN; UniProt P25116 49-62, looked up, fragment P54G)
1D proton line broadening with ProT (PAR1G) ([1]; 830 μM PAR1G with 83 μM ProT): 1D proton line broadening could still be observed
Binding with pro-ABE I on ProT [2]: very weak binding with pro-ABE I on ProT
1D proton line broadening with mature thrombin (PAR1G) (PPACK-thrombin, ABE I; 870 μM PAR1G with 87 μM PPACK-thrombin): increased further with the mature thrombin; also recorded: the interactions increased upon formation of mature thrombin

PAR1P (49–62, P54): native PAR1 sequence peptide, residues 49–62, P54 (NDKYEPFWEDEEKN; UniProt P25116 49-62, looked up, fragment)
1D proton line broadening with ProT (PAR1P) ([1]; 780 μM PAR1P with 59 μM ProT, residues D50, K51, E53, F55, D58, E60): Substantial amide proton peak broadening; also recorded: moderate interactions with ProT
1D proton line broadening with PPACK-thrombin (PAR1P) (PPACK-thrombin, ABE I; 900 μM PAR1P with 97 μM PPACK-thrombin): increase in line broadening; also recorded: the interactions increased upon formation of mature thrombin
